According to ChEMBL document CHEMBL4270616, “Asymmetrical meta-methoxylated diarylpentanoids: Rational design, synthesis and anti-cancer evaluation in-vitro” (Eur J Med Chem, 2018):

Columns and labels:
[1] = Cytotoxicity against human EJ28 cells after 72 hrs by MTT assay; assay type: functional, cell-based; conditions: EJ-28, 72 h
Method in brief: (§1)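 Tumour lines kept in DMEM with 10% FBS and 1% penicillin/streptomycin at 37°C, 5% CO2. Seeded at 1500-5000 cells/well by doubling time and size, 24 h, then compound in DMSO-containing medium (final DMSO 0.1%) for 72 h. MTT (5 mg/mL) 4 h at 37°C, DMSO solubilisation, absorbance at 570 nm.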

[2] = system: NHDF; test: Cytotoxicity against NHDF after 72 hrs by MTT assay; assay type: cell-based; conditions: Homo sapiens
Method in brief: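 NHDF grown in DMEM with 5% FBS at 37°C, 5% CO2. Seeded at 1500-5000 cells/well, 24 h, then compound added in DMSO-containing medium (final DMSO 0.1%) for 72 h. MTT (5 mg/mL in medium) added for 4 h at 37°C, formazan dissolved in DMSO, absorbance read at 570 nm.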

[3] = system: HT-1080; test: Cytotoxicity against human HT1080 cells after 72 hrs by MTT assay; assay type: functional, cell-based; conditions: HT-1080, 72 h; method in brief: as §1
[4] = system: MCF7; test: Cytotoxicity against human MCF7 cells assessed as inhibition of cell proliferation at 20 uM after 72 hrs by MTT assay relative to control; assay type: functional; conditions: MCF7, 72 h
Method in brief: (§2)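 Single-concentration screen at 20 μM with 72 h exposure in DMEM with 10% FBS, final DMSO 0.1%. Read-out was MTT (5 mg/mL, 4 h, 37°C), DMSO solubilisation and absorbance at 570 nm, expressed as percent inhibition. Lines reaching a threshold percentage went on to IC50 determination.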

[5] = system: A549; test: Cytotoxicity against human A549 cells assessed as inhibition of cell proliferation at 20 uM after 72 hrs by MTT assay relative to control; assay type: functional; conditions: A549, 72 h; method in brief: as §2
[6] = system: HT-1080; test: Cytotoxicity against human HT1080 cells assessed as inhibition of cell proliferation at 20 uM after 72 hrs by MTT assay relative to control; assay type: functional; conditions: HT-1080, 72 h; method in brief: as §2
[7] = system: SW-620; test: Cytotoxicity against human SW620 cells assessed as inhibition of cell proliferation at 20 uM after 72 hrs by MTT assay relative to control; assay type: functional; conditions: SW-620, 72 h; method in brief: as §2
[8] = system: SW-620; test: Cytotoxicity against human SW620 cells after 72 hrs by MTT assay; assay type: functional, cell-based; conditions: SW-620, 72 h; method in brief: as §1
[9] = system: MCF7; test: Cytotoxicity against human MCF7 cells after 72 hrs by MTT assay; assay type: functional, cell-based; conditions: MCF7, 72 h; method in brief: as §1
[10] = system: A549; test: Cytotoxicity against human A549 cells after 72 hrs by MTT assay; assay type: functional, cell-based; conditions: A549, 72 h; method in brief: as §1
[11] = Cytotoxicity against human EJ28 cells assessed as inhibition of cell proliferation at 20 uM after 72 hrs by MTT assay relative to control; assay type: functional; conditions: EJ-28, 72 h; method in brief: as §2

| SMILES | IC50 [1] [µM] | IC50 [2] [µM] | IC50 [3] [µM] | inhibition at 20 µM [4] [%] | inhibition at 20 µM [5] [%] | inhibition at 20 µM [6] [%] | inhibition at 20 µM [7] [%] | IC50 [8] [µM] | IC50 [9] [µM] | IC50 [10] [µM] | inhibition at 20 µM [11] [%] |
| --- | --- | --- | --- | --- | --- | --- | --- | --- | --- | --- | --- |
| COc1cccc(/C=C2\CCC/C(=C\c3ccc(Cl)cc3)C2=O)c1OC | 11 | 18.6 | 11.1 | > 50 | > 50 | > 50 | > 50 | 11.1 | 10.3 | > 20 | > 50 |
| COc1cc(/C=C2\CCC/C(=C\c3ccc(OC)c(OC)c3)C2=O)ccc1O | 4.6 | 13.7 | 4.6 | > 50 | > 50 | > 50 | > 50 | 4.5 | 7.9 | 10.3 | > 50 |
| COc1ccccc1/C=C1\CCC/C(=C\c2cccc(OC)c2OC)C1=O | 16.6 | 31.3 | 14.1 | > 50 | > 50 | > 50 | > 50 | > 20 | 12 | > 20 | > 50 |
| COc1cccc(/C=C2\CCC/C(=C\c3cccc(Br)c3)C2=O)c1OC | 12.1 | 23.9 | 12.2 | > 50 | > 50 | > 50 | > 50 | 8.8 | 11.7 | > 20 | > 50 |
| COc1ccc(/C=C2\CCC/C(=C\c3cccc(OC)c3OC)C2=O)cc1 | 16.8 | 43.5 | 16.3 | > 50 | > 50 | > 50 | > 50 | 13.6 | 18.6 | > 20 | > 50 |
| COc1ccc(/C=C2\CCC/C(=C\c3ccc(OC)c(OC)c3)C2=O)cc1OC | 3.5 | 9.7 | 3 | > 50 | > 50 | > 50 | > 50 | 4.5 | 13.5 | 8.5 | > 50 |
| COc1ccc(/C=C2\CCC/C(=C\c3ccc(OC)c(OC)c3)C2=O)cc1 | 8.4 | 30.9 | 7.2 | > 50 | > 50 | > 50 | > 50 | 6.6 | 7.8 | > 20 | > 50 |
| COc1cccc(/C=C2\CCC/C(=C\c3ccc(Cl)c(Cl)c3)C2=O)c1OC | 12.1 | 25.5 | 10.8 | > 50 | > 50 | > 50 | > 50 | 10 | 9 | > 20 | > 50 |
| COc1ccc(/C=C2\CCC/C(=C\c3ccccc3Cl)C2=O)cc1OC | 6.9 | 21.6 | 6.8 | > 50 | > 50 | > 50 | > 50 | 7.1 | 10.4 | > 20 | > 50 |
| COc1ccc(/C=C2\CCC/C(=C\c3ccc(Cl)cc3Cl)C2=O)cc1OC | 12.4 | > 50 | 10.5 | > 50 | > 50 | > 50 | > 50 | 10.3 | 16.2 | > 20 | > 50 |
| COc1cc(/C=C2\CCC/C(=C\c3ccc(OC)c(OC)c3)C2=O)cc(OC)c1 | 3 | 6.5 | 2.6 | > 50 | > 50 | > 50 | > 50 | 2.5 | 3.9 | 5.1 | > 50 |
| COc1cccc(/C=C2\CCC/C(=C\c3cc(OC)c(OC)c(OC)c3)C2=O)c1OC | 2.4 | 7.9 | 2.3 | > 50 | > 50 | > 50 | > 50 | 2.5 | 1.4 | 5.9 | > 50 |
| COc1ccc(/C=C2\CCC/C(=C\c3ccccc3Br)C2=O)cc1OC | 7.4 | 21.8 | 8.4 | > 50 | > 50 | > 50 | > 50 | 5.3 | 9.5 | > 20 | > 50 |
| COc1cccc(/C=C2\CCC/C(=C\c3cccc(OC)c3OC)C2=O)c1OC | 8.4 | 31 | 6.1 | > 50 | > 50 | > 50 | > 50 | 8.3 | 5 | 11.4 | > 50 |
| COc1ccc(/C=C2\CCC/C(=C\c3cc(Cl)cc(Cl)c3)C2=O)cc1OC | 4.2 | 8.3 | 3 | > 50 | > 50 | > 50 | > 50 | 2.5 | 3.8 | 5.5 | > 50 |
| COc1ccc(/C=C2\CCC/C(=C\c3ccc(O)c(Cl)c3)C2=O)cc1OC | 8 | 21.9 | 7.6 | > 50 | > 50 | > 50 | > 50 | 7.1 | 12.3 | > 20 | > 50 |
| COc1cccc(/C=C2\CCC/C(=C\c3ccc(Cl)cc3Cl)C2=O)c1OC | > 20 | 49.2 | > 20 | > 50 | > 50 | > 50 | > 50 | 16.3 | > 20 | > 20 | > 50 |
| COc1cccc(/C=C2\CCC/C(=C\c3ccc(O)cc3)C2=O)c1OC | > 20 | > 50 | > 20 | > 50 | > 50 | > 50 | > 50 | > 20 | > 20 | > 20 | > 50 |
| COc1cc(/C=C2\CCC/C(=C\c3cccc(OC)c3OC)C2=O)ccc1O | 10.6 | 14.3 | 5.9 | > 50 | > 50 | > 50 | > 50 | 8.6 | 11.6 | > 20 | > 50 |
| COc1cccc(/C=C2\CCC/C(=C\c3ccccc3Cl)C2=O)c1OC | 12 | 44.2 | 11.7 | > 50 | > 50 | > 50 | > 50 | 10.3 | 11.3 | > 20 | > 50 |
| COc1ccc(/C=C2\CCC/C(=C\c3cccc(OC)c3OC)C2=O)c(OC)c1 | > 20 | > 50 | > 20 | > 50 | > 50 | > 50 | > 50 | > 20 | > 20 | > 20 | > 50 |
| COc1cccc(/C=C2\CCC/C(=C\c3cccc(O)c3)C2=O)c1OC | 8.5 | 19.3 | 8.5 | > 50 | > 50 | > 50 | > 50 | 6.4 | 8.8 | > 20 | > 50 |
| COc1ccc(/C=C2\CCC/C(=C\c3ccc(Cl)cc3)C2=O)cc1OC | 5.7 | 11.2 | 4.8 | > 50 | > 50 | > 50 | > 50 | 5.9 | 6.3 | 10.1 | > 50 |
